The text below walks through data of ChEMBL document CHEMBL1145952, “Hybrid-designed inhibitors of p38 MAP kinase utilizing N-arylpyridazinones” (J Med Chem, 2003).

Structures are written as SMILES. pIC50: −log10 of the molar value.

Assay [1] deals with Mitogen-activated protein kinase 9 (Homo sapiens) (UniProt P45984). The assay can be described thus: Inhibition of recombinant human flag-tagged JNK2-beta-2 at 10000 nM. Format: functional. The method, boiled down:
(§1)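 Kinase assay with recombinant human FLAG-tagged JNK2β fusion protein phosphorylating GST-ATF2. Phosphorylated GST-ATF2 detected by HTRF.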

Assay [2] addresses Mitogen-activated protein kinase 14 (Mus musculus, UniProt P47811). The assay can be described thus: Tested in vitro for filter plate binding versus gamma-[33P]ATP in active recombinant murine FLAG-P38 alpha fusion protein (GST-Activating transcription factor-2).
Assay [3] concerns the target Mitogen-activated protein kinase 11 (Mus musculus, UniProt Q9WUI1). The assay can be described thus: Displacement of [gamma-33P]-ATP binding from active recombinant murine FLAG-Mitogen-activated protein kinase p38 beta fusion protein (GST-ATF2). The method, boiled down: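 Filter-plate binding assay of compound competing with [γ-33P]ATP on active recombinant murine FLAG-tagged p38 fusion protein, with GST-ATF2. IC50 values are the average of two or more separate assays. Repeat determinations differed by ±20% on average.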

For assay [4], the target named is T1, MAP kinase p38 (Homo sapiens, UniProt O15264+Q15759+Q16539+P53778). The assay can be described thus: Inhibition of Tumor necrosis factor alpha release from LPS-induced THP-1 cells by ELISA. Format: functional, cell-based. The method in brief: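 Human THP-1 monocytic cells stimulated with LPS. Human TNFα in the cell supernatant measured by ELISA.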
Assay [5] deals with Mitogen-activated protein kinase 11 (Mus musculus) (UniProt Q9WUI1). The assay can be described thus: Displacement of [gamma-33P]-ATP from recombinant murine Mitogen-activated protein kinase p38 beta at 5000 nM.
Sequence of Mitogen-activated protein kinase 11 (Mus musculus) (Q9WUI1 whole entry): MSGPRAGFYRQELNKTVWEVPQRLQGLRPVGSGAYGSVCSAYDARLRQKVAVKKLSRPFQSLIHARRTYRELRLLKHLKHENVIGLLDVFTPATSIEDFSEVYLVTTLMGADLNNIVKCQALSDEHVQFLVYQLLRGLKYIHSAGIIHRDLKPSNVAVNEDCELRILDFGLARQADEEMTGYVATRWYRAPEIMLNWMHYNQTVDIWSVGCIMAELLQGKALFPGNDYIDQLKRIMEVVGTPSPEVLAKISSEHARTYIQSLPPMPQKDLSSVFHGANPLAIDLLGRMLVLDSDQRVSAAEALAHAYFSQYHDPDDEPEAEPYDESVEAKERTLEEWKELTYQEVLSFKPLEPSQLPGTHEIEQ
For assay [6], the target named is T1, MAP kinase p38. The assay can be described thus: Inhibition of LPS-induced p38-related Tumor necrosis factor alpha release by THP-1 cells at 4000 nM. Format: functional, cell-based.
The target of assay [7] is Mitogen-activated protein kinase 11 (Mus musculus) (UniProt Q9WUI1). The assay can be described thus: Displacement of [gamma-33P]-ATP from recombinant murine Mitogen-activated protein kinase p38 beta at 100 nM.
In assay [8] the target is Mitogen-activated protein kinase 9 (Homo sapiens) (UniProt P45984). The assay can be described thus: Inhibition of recombinant human flag-tagged JNK2-beta-2 at 1000 nM. Format: functional. The method, boiled down: as §1
Sequence of Mitogen-activated protein kinase 9 (Homo sapiens) (P45984 whole entry, looked up, the tested form may be a part): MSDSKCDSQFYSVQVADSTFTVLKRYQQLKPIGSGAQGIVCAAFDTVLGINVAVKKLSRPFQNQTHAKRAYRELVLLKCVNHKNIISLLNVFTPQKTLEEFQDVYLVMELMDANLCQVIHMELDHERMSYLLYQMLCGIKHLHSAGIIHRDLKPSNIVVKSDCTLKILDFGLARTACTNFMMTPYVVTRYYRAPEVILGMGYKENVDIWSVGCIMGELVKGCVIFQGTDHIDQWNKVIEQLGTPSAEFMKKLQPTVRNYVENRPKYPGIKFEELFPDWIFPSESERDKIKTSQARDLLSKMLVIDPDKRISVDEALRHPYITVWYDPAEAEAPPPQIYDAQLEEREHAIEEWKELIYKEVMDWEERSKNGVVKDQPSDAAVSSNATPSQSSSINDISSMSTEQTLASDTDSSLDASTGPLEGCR
For assay [9], the target named is Mitogen-activated protein kinase 14 (Mus musculus) (UniProt P47811). The assay can be described thus: Inhibition of [gamma-33P]-ATP binding to recombinant murine p38 alpha at 100 nM.
Sequence of Mitogen-activated protein kinase 14 (Mus musculus) (P47811 whole entry): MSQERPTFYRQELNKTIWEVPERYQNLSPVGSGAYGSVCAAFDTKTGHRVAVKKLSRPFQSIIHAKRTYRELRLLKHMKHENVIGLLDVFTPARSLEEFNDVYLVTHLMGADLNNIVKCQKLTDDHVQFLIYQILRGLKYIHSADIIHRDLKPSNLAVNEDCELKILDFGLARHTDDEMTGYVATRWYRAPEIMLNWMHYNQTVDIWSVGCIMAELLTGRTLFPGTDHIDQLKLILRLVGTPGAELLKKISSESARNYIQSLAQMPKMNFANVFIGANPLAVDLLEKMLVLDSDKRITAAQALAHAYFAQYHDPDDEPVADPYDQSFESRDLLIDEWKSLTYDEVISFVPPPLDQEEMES
The target in assay [10] is T1, MAP kinase p38. The assay can be described thus: Inhibition of LPS-induced p38-related Tumor necrosis factor alpha release in human whole blood. Format: functional, tissue-based.
For assay [11], the target named is Mitogen-activated protein kinase 9 (Homo sapiens) (UniProt P45984). The assay can be described thus: Inhibition of recombinant human flag-tagged JNK2-beta-2 at 5000 nM. Format: functional. The method, boiled down: as §1
The species entered for assay [12] is Mus musculus. The assay can be described thus: Tested ex vivo for MAPKAP inhibition, activity expressed as plasma concentration. Format: functional, organism-based. The method in brief:
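Mice dosed ip at 3 mg/kg and plasma taken 1 h after dosing. Plasma compound level determined by bioassay: plasma was diluted in the p38 inhibition assay to find the dilution giving 50% inhibition (EC50). Concentration = free-compound p38 IC50 × 1/dilution factor.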

Assay [13] can be described thus: (§2) Ex vivo inhibition of Mitogen activated protein kinase activated protein 1 hr after 3 mg/kg dose. Format: functional. The note with it: Mus musculus. The method in brief: (§3)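 BALB/c mice (n = 5 per compound) dosed ip at 3 mg/kg in DMSO/EtOH/PEG400/saline (10:10:60:20). Blood collected 1 h after dosing and murine MAPKAP activity measured ex vivo as % inhibition. Significance versus vehicle assessed at p < 0.05.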

For assay [14], the system named is Mus musculus. The assay is described as §2. Format: functional, organism-based. Also noted: dose 3 mg/kg. The method, boiled down:
as §3

Assay [15] relates to Mus musculus. The assay can be described thus: Tested ex vivo for MAPKAP plasma concentration at 1 hr after dosing. Format: functional, organism-based. The method in brief: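 BALB/c mice (n = 5) given 3 mg/kg ip in DMSO/EtOH/PEG400/saline (10:10:60:20); blood drawn 1 h post-dose. Plasma level determined by bioassay: serial plasma dilutions run in the p38 inhibition assay, and the compound's free p38 IC50 multiplied by 1/(plasma dilution giving 50% inhibition, EC50).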

In assay [16] the target is T1, MAP kinase p38. The assay can be described thus: Inhibition of LPS-induced p38-related Tumor necrosis factor alpha release in human whole blood at 4000 nM. Format: functional, tissue-based.

Sequence of Mitogen-activated protein kinase 14 (P47811 whole entry, the tested form may be a part): as the sequence (P47811 whole entry) above
Sequence of Mitogen-activated protein kinase 11 (Q9WUI1 whole entry, the tested form may be a part): as the sequence (Q9WUI1 whole entry) above

For orientation: inhibition means how much of the control response was suppressed. The pIC50 is −log10 of the IC50, conventionally taken in molar units. For orientation: IC50 means the concentration that inhibits the measured activity by half. Read a high IC50 as a need for much substance. Take `O=c1ccc(-c2c(-c3ccc(F)cc3Cl)nc3ccccn23)nn1-c1c(Cl)cccc1Cl`: the inhibition in assay [1] was found to be 23%. Also, the pIC50 in [2] was 7.85; in assay [3] it was 7.19. In addition, the IC50 in assay [4] was 0.161 µM.

For `O=C1CCC(c2c(-c3ccc(F)cc3Cl)nc3ccccn23)=NN1c1c(Cl)cccc1Cl`, in assay [1], the inhibition was determined as 0%. Besides, the figures for the pIC50 in assay [2] and in [3] were 7.38 and 6.17, respectively. Also, in [4], the IC50 came out at 0.18 µM.

Consider `O=c1ccc(-c2c(-c3cccc(C(F)(F)F)c3)nc3ccccn23)nn1-c1c(Cl)cccc1Cl`, for which the values for the inhibition in assay [1], in assay [5] and in assay [6] were 0%, 50% and 41%, respectively. In addition, the pIC50 in [2] was 6.00.

In the case of `O=c1ccc(-c2c(-c3ccc(F)cc3Cl)nc3ccccn23)nn1-c1ccccc1Cl`, the inhibition in [1] is 0%. Also, the results for the pIC50 in [2] and in assay [3] were 7.12 and 6.77, respectively. The compound further returned a concentration for half-maximal inhibition (IC50) in [4] of 0.161 µM.

Take `Cc1ccccc1N1N=C(c2c(-c3cccc(Cl)c3Cl)nc3ccccn23)CCC1=O`: the inhibition in assay [7] was 33%; in [8], 0%; in [9] it was 36%. In [4], this compound showed an IC50 of 0.17 µM.

For the compound `Cc1ccccc1N1N=C(c2c(-c3ccc(F)cc3Cl)nc3ccccn23)CCC1=O`, the IC50 turned out to be 0.22 µM in assay [10] and 0.022 µM in assay [4]. Moreover, the inhibition in [11] was 4%. For the same compound, the pIC50 in assay [2] is 7.85; in assay [3] it was 7.03.

Turning to `O=C1CCC(c2c(-c3ccc(F)cc3Cl)nc3ccccn23)=NN1c1ccccc1Cl`, the inhibition in assay [1] stood at 0%. In addition, the pIC50 was 6.68 in assay [2] and 5.59 in assay [3]. For the same compound, the IC50 in assay [4] stood at 0.4 µM.

As for `O=C1CCC(c2c(-c3ccc(F)cc3F)nc3ccccn23)=NN1c1c(Cl)cccc1Cl`, the results for the IC50 in assay [10] and in assay [4] were 0.205 µM and 0.01 µM, respectively. The inhibition in assay [1] was 22%. In addition, the figures for the negative logarithm of the IC50 (pIC50) in assay [2] and in assay [3] were 8.10 and 7.20, respectively.

One may read the inhibition in vivo as the drop in the measured response relative to a control, in per cent. A high value points to strong suppression. Take `Cc1ccccc1-n1nc(-c2c(-c3ccc(F)cc3Cl)nc3ccccn23)ccc1=O`: the figures for the IC50 in [10] and in assay [4] were 0.1 µM and 0.02 µM, respectively. In assay [11], the inhibition turned out to be 16%. This compound also had a Concentration in assay [12] of 810 nM. For the same compound, the pIC50 is 8.05 in assay [2] and 7.55 in [3]. In addition, in assay [13], 3 mg/kg produced 42% inhibition in vivo.

Turning to `Cc1ccccc1-n1nc(-c2c(-c3cccc(Cl)c3Cl)nc3ccccn23)ccc1=O`, the IC50 in [10] is 0.5 µM; in assay [4] it was 0.006 µM. The inhibition in assay [1] worked out at 15%. Further, the pIC50 in [2] was 7.66; in [3], 7.36.

For the compound `O=C1CCC(c2c(-c3cccc(Cl)c3Cl)nc3ccccn23)=NN1c1c(Cl)cccc1Cl`, the inhibition came out at 26% in [11], 57% in assay [5] and 59% in assay [6]. In assay [2], the pIC50 is 5.70.

In assay [10], `O=c1ccc(-c2c(-c3ccc(F)cc3F)nc3ccccn23)nn1-c1c(Cl)cccc1Cl` had an IC50 of 1 µM. The inhibition in assay [11] was 11%; in assay [6], 89%. The pIC50 in assay [2] was 7.66; in assay [3], 6.95.

`O=c1ncn2nc(Sc3ccc(F)cc3F)ccc2c1-c1c(Cl)cccc1Cl` came in with an inhibition in assay [14] of 29%. This compound returned a Concentration in assay [15] of 1730 nM.

For `O=c1ccc(-c2c(-c3cccc(Cl)c3Cl)nc3ccccn23)nn1-c1c(Cl)cccc1Cl`, the inhibition in assay [11] is 14%; in assay [6], 65%. Also, the results for the pIC50 in assay [2] and in [3] were 6.57 and 6.05, respectively.

For the compound `Cc1ccccc1N1N=C(c2c(-c3ccc(F)cc3F)nc3ccccn23)CCC1=O`, the concentration for half-maximal inhibition (IC50) in assay [10] was determined as 0.44 µM; in assay [4], 0.014 µM. For the same compound, in [1], the inhibition came out at 4%. Moreover, the pIC50 in assay [2] was 8.10; in assay [3], 7.11.

`O=c1ccc(-c2c(-c3cccc(C(F)(F)F)c3)nc3ccccn23)nn1-c1ccccc1Cl`: the pIC50 in [2] was 6.46. The inhibition in [6] turned out to be 48%.

With `O=c1ccc(-c2c(-c3ccc(F)cc3)nc3ccccn23)nn1-c1c(Cl)cccc1Cl`, the inhibition in assay [1] is 40%; in assay [16], 60%. The values for the pIC50 in assay [2] and in assay [3] were 7.31 and 6.82, respectively. Moreover, the IC50 in [4] amounted to 0.07 µM.

Regarding `O=C1CCC(c2c(-c3cccc(C(F)(F)F)c3)nc3ccccn23)=NN1c1ccccc1Cl`, the results for the inhibition in assay [1] and in assay [6] were 0% and 72%, respectively. For the same compound, the pIC50 in [2] is 6.77; in assay [3], 6.45.

`Cc1ccccc1-n1nc(-c2c(-c3ccc(F)cc3F)nc3ccccn23)ccc1=O`: the IC50 turned out to be 0.87 µM in assay [10] and 0.068 µM in [4]. In addition, the inhibition in assay [11] stood at 15%. Further, the pIC50 in assay [2] is 7.59; in assay [3], 6.85.
